Broadly, the Ki is a dissociation constant, usually derived from enzyme kinetics or from competition with a known ligand. A high value points to a looser hold on the target.

From ChEMBL document CHEMBL1129251 (J Med Chem, 1996) come the findings set out here.

Assay [1] deals with T1, Adrenergic receptor alpha-2 (Rattus norvegicus, UniProt P22086+P19328+P22909).
T1 sequence (P22086 whole entry): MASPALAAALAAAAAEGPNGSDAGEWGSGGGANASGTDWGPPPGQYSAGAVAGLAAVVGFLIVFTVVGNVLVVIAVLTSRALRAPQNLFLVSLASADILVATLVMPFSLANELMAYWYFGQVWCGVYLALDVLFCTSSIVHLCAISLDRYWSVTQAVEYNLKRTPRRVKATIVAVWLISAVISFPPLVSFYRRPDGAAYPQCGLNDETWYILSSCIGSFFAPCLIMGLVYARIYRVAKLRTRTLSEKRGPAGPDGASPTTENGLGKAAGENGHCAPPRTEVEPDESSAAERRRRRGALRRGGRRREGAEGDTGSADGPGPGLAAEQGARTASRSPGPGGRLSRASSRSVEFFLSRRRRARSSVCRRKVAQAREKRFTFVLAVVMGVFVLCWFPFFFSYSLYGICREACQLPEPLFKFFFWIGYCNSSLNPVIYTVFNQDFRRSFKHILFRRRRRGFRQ
T1 sequence (P19328 whole entry): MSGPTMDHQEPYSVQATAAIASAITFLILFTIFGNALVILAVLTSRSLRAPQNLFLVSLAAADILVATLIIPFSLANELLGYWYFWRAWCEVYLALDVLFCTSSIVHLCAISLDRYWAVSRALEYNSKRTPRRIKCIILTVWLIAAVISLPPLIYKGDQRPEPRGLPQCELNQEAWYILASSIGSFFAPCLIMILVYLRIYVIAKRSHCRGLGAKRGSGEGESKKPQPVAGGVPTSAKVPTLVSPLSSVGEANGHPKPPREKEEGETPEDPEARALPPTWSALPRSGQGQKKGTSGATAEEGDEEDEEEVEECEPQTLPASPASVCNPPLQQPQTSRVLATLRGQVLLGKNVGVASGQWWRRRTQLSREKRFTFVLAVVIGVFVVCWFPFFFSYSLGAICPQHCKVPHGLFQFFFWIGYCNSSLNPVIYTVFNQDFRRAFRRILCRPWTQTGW
T1 sequence (P22909 whole entry): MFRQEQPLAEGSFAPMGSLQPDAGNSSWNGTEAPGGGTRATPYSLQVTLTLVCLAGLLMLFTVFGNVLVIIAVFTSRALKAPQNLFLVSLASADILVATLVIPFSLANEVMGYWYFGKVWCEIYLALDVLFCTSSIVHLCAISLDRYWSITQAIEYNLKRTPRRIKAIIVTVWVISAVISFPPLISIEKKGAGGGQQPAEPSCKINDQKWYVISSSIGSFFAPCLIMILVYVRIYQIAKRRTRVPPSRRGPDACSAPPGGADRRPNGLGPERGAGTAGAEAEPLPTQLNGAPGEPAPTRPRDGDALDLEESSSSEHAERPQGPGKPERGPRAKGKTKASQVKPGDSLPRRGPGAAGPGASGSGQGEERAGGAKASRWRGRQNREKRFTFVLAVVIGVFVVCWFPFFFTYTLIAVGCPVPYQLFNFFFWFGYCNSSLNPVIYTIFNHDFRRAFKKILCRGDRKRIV
Briefly: Alpha-2 adrenergic receptor binding affinity was tested against membrane preparations of rat brain using 0.2 nM [3H]rauwolscine as radioligand. The gist of the method: (§1)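 Rat frontal cortex membranes at about 500 µg/mL protein, labelled with [3H]rauwolscine in Tris buffer pH 7.4 containing 10 mM EDTA. Nonspecific binding set by 10 µM phentolamine. 30 °C for 30 min, then filtration and scintillation counting, in triplicate.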

Assay [2] deals with T2, Adrenergic receptor alpha-1 (Rattus norvegicus, UniProt P15823+P23944+P43140).
T2 sequence (P15823 whole entry): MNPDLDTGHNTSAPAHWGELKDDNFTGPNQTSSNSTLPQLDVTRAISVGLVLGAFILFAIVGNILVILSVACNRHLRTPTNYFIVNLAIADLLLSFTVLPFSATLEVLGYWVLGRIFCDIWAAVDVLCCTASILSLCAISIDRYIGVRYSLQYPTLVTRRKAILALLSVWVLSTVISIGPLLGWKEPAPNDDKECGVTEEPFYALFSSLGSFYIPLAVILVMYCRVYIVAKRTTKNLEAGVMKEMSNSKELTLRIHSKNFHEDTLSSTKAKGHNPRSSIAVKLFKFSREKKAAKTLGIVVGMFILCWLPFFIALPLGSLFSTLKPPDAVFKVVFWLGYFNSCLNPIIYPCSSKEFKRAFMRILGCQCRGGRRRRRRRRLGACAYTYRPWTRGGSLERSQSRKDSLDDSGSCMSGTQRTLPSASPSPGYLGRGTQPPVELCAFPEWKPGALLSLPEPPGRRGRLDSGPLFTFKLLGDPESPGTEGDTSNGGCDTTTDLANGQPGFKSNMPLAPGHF
T2 sequence (P23944 whole entry): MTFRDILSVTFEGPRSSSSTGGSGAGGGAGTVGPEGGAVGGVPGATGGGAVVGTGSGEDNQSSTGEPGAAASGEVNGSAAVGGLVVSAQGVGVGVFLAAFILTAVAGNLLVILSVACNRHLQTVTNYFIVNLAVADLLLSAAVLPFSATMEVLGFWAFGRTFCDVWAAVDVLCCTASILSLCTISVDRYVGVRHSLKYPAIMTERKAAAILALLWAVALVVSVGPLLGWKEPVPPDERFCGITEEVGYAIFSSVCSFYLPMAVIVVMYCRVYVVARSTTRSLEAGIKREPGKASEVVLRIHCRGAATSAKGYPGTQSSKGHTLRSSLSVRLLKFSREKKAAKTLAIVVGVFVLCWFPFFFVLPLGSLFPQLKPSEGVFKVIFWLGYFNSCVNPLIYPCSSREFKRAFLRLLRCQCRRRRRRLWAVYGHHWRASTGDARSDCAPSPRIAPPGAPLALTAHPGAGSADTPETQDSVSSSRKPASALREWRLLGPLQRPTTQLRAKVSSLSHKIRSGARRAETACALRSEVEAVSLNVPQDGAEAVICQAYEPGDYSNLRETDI
T2 sequence (P43140 whole entry): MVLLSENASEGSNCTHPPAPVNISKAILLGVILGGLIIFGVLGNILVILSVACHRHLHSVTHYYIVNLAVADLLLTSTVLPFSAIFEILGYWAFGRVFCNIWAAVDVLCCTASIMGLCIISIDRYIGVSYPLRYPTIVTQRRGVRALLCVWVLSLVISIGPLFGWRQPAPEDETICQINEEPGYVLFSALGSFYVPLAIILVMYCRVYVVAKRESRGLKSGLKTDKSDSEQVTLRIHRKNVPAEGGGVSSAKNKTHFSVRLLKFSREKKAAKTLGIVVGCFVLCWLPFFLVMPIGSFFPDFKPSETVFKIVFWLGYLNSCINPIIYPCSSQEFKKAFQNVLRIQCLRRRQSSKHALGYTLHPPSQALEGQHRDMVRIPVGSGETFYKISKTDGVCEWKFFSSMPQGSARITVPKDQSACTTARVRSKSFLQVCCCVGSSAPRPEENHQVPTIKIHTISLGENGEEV
Briefly: Alpha-1 adrenergic receptor binding affinity in rat brain membranes. It is filed as cell membranes. A digest of the protocol: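 Rat frontal cortex membranes, washed in 50 mM Tris-HCl/10 mM MgCl2 pH 7.4, at about 300 µg/mL protein. Labelled with 0.1 nM [3H]prazosin in the same buffer. Nonspecific binding set by 10 µM phentolamine. 30 °C for 30 min, then filtration and scintillation counting, in triplicate.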

Assay [3] can be described thus: Selectivity ratio of Ki of alpha-1 adrenergic receptor to alpha-2 receptor.
Assay [4] has as its target T1, Adrenergic receptor alpha-2. In words: Alpha-2 adrenergic receptor binding affinity was tested against membrane preparations of rat brain. A digest of the protocol: as §1

Take `C=C(c1c[nH]cn1)c1cccc2ccccc12`: the Ki in assay [1] is given as 122 nM; in assay [2], 1734 nM. Also, the Ratio in assay [3] is 14.2.
In the case of `CCC(c1c[nH]cn1)c1cccc2ccccc12` (configuration not stated), the results for the Ki in assay [1] and in assay [2] were 165 nM and 574 nM, respectively. In addition, in assay [3], the Ratio was 3.48.
`C/C=C(/c1c[nH]cn1)c1cccc2ccccc12`: the Ki in assay [1] amounted to 1474 nM; in assay [2] it was 387 nM. Further, the Ratio in assay [3] worked out at 0.26.
For the molecule `Cc1cccc(C(C)c2c[nH]cn2)c1C` (configuration not stated) [MEDETOMIDINE], the Ki in assay [4] is recorded as 25 nM.
Regarding `C[C@H](N)[C@H](O)c1ccc(O)c(O)c1` [LEVONORDEFRIN], the Ki was determined as 205 nM in assay [4] and 9221 nM in assay [2].
